Assay results collected from several papers.
Each line is one published result; the experiments were not run side by side.
Organism: Escherichia coli
Observed: microbial growth

Compound	method	strain	time	setting	MIC
Cc1ccc2[nH]nc(-c3nnc(Nc4ccc(Br)cc4)s3)c2c1		ATCC25922			251 µg/mL
[H]/N=C(\N/C(=N/[H])NCCCCCCNC(=N)NC(=N)Nc1ccc(Cl)cc1)Nc1ccc(Cl)cc1					0.5 µM
CN(C)c1cc(NC(=O)CNC(C)(C)C)c(O)c2c1C[C@H]1C[C@H]3[C@H](N(C)C)C(O)=C(C(N)=O)C(=O)[C@@]3(O)C(O)=C1C2=O					≤ 0.5 µg/mL
CO/N=C(\C(=O)N[C@@H]1C(=O)N2C(C(=O)O)=C(CSc3nc(=O)c(=O)[nH]n3C)CS[C@H]12)c1csc(N)n1	broth dilution	ATCC25922			16 µg/mL
Cc1ccc2[nH]nc(-c3nnc(Nc4ccc(F)cc4)s3)c2c1		ATCC25922			51.9 µg/mL
CN1CCN(CCNCc2cc3cc(Br)ccc3nc2SCc2ccccc2)CC1	broth dilution				16 µg/mL
COc1ccc2ccc(O)c(/C=N/[C@H]3CCCC[C@H]3/N=C/c3c(O)cccc3F)c2c1	broth dilution				> 40 µM
CN(Cc1cnc2nc(N)nc(N)c2n1)c1ccc(C(=O)N[C@@H](CCC(=O)O)C(=O)O)cc1	broth dilution	BW25113	18 h		> 250 µg/mL
Cc1ccc2[nH]nc(-c3nnc(Nc4ccc([N+](=O)[O-])cc4)s3)c2c1		ATCC25922			92.8 µg/mL
CO/N=C(\C(=O)N[C@@H]1C(=O)N2C(C(=O)[O-])=C(C[N+]3(C)CCCC3)CS[C@H]12)c1csc(N)n1					≤ 0.12 µg/mL
CCN(CC)c1ccc(C=NNC(=O)c2ccc(Cl)cc2)c(O)c1	broth dilution	ATCC25922			> 256 µg/mL
COc1cc2cc(CNCCN3CCN(C)CC3)c(SCc3ccccc3)nc2c(OC)c1OC	broth dilution				> 128 µg/mL
N#CC(C#N)=C1SC(C(=O)c2ccc(Nc3cnccn3)cc2)=NN1c1ccccc1	broth dilution	ATCC10536			50 µg/mL
Cc1ccc2[nH]nc(-c3nnc(Nc4ccc(C)c(C)c4)s3)c2c1		ATCC25922			124 µg/mL
CCOC(=O)C(C)c1n[nH]c2nc(N)[nH]c(=O)c2c1=O (stereo not drawn)	broth dilution	BW25113	18 h		> 100 µg/mL
CC(=O)C1=NN(c2ccc([N+](=O)[O-])cc2)C(=C(C#N)C(=O)c2ccc(Nc3cnccn3)cc2)S1	broth dilution	ATCC10536			6.25 µg/mL
Cc1ccc2[nH]nc(-c3nnc(Nc4ccc(O)cc4)s3)c2c1		ATCC25922			64.7 µg/mL
c1ccc(CSc2nc3ccccc3cc2CNCc2ccc(N3CCCCC3)cc2)cc1	broth dilution				> 128 µg/mL
CCCCCCCCN=c1ccn(CCCCCCCCCCn2ccc(=NCCCCCCCC)cc2)cc1					0.5 µM
Cc1ccc2[nH]nc(-c3nnc(Nc4ccc(Cl)c(Cl)c4)s3)c2c1		ATCC25922			140 µg/mL
[H]/N=C(/N)N[C@H]1[C@H](O)[C@@H](O)[C@H](O[C@@H]2O[C@@H](C)[C@](O)(C=O)[C@H]2O[C@@H]2O[C@@H](CO)[C@H](O)[C@@H](O)[C@@H]2NC)[C@@H](N/C(N)=N\[H])[C@@H]1O	broth dilution	ATCC25 ATCC25922			20 µg/mL

Compound	method	strain	time	setting	MIC
C[C@H]1COc2c(N3CCN(C)CC3)c(F)cc3c(=O)c(C(=O)O)cn1c23					≤ 0.12 µg/mL
CC1(C)S[C@@H]2[C@H](NC(=O)[C@H](N)c3ccccc3)C(=O)N2[C@H]1C(=O)O	broth dilution	ATCC25922			4 µg/mL
CN1CCN(CCNCc2cc3ccccc3nc2SCc2ccccc2)CC1	broth dilution				64 µg/mL
CC(=O)OCC1=C(C(=O)O)N2C(=O)[C@@H](NC(=O)Cc3cccs3)[C@H]2SC1	broth dilution	ATCC10536			3.12 µg/mL
O=C(O)c1cn(C2CC2)c2cc(N3CCNCC3)c(F)cc2c1=O	broth dilution	ATCC25922			4 µg/mL
CCN1CCC(CCNCc2cc3cc(Br)ccc3nc2SCc2ccccc2)CC1	broth dilution				32 µg/mL
Cc1ccc2[nH]nc(-c3nnc(Nc4ccc(F)cc4Cl)s3)c2c1		ATCC25922			72.8 µg/mL
O=C1/C(=C/c2ccc3ccccc3c2O)NC(=S)N1c1ccccc1	broth dilution	ATCC25 ATCC25922			16 µg/mL
N=c1sc(C(=O)c2ccc(Nc3cnccn3)cc2)nn1-c1ccc([N+](=O)[O-])cc1	broth dilution	ATCC10536			6.25 µg/mL
CCN1CCN(c2cc3c(cc2F)c(=O)c(C(=O)O)cn3C2CC2)CC1	broth dilution	ATCC25922			0.0625 µg/mL
CCN1CCC(CCNCc2cc3cc(OC)c(OC)c(OC)c3nc2SCc2ccccc2)CC1	broth dilution				> 128 µg/mL
N[C@@H](Cc1c[nH]c2ccc(Cl)cc12)C(=O)O		MG1655	18 h		> 200 µM
COc1ccc(N2N=C(C(=O)c3ccc(Nc4cnccn4)cc3)SC2=C(C#N)C#N)cc1	broth dilution	ATCC10536			6.25 µg/mL
CCN1CCC(CCNCc2cc3cc(-c4ccccc4)ccc3nc2SCc2ccccc2)CC1	broth dilution				8 µg/mL
COc1ccc(-n2nc(C(=O)c3ccc(Nc4cnccn4)cc3)sc2=N)cc1	broth dilution	ATCC10536			12.5 µg/mL
COc1ccc2ccc(O)c(/C=N/[C@H]3CCCC[C@H]3/N=C/c3ccc(OCCN4CCCCC4)cc3O)c2c1	broth dilution				> 40 µM
CC[C@H]1OC(=O)[C@H](C)[C@@H](O[C@H]2C[C@@](C)(OC)[C@@H](O)[C@H](C)O2)[C@H](C)[C@@H](O[C@@H]2O[C@H](C)C[C@H](N(C)C)[C@H]2O)[C@](C)(O)C[C@@H](C)CN(C)[C@H](C)[C@@H](O)[C@]1(C)O	broth dilution				4 µM
C[C@H]1COc2c(N3CCN(C)CC3)c(F)cc3c(=O)c(C(=O)O)cn1c23		ATCC25922		drug-resistant strain	≤ 0.03 µg/mL
CN(C)[C@@H]1C(O)=C(C(N)=O)C(=O)[C@@]2(O)C(O)=C3C(=O)c4c(O)cccc4[C@@](C)(O)[C@H]3C[C@@H]12	broth dilution	ATCC25922	16 h		3.1 µM
COc1ccc2ccc(O)c(/C=N/[C@H]3CCCC[C@H]3/N=C/c3ccc(-c4ccccc4)cc3O)c2c1	broth dilution				> 40 µM
CCN(CC)c1ccc(C=NC(=O)c2ccccc2)c(O)c1	broth dilution	ATCC25922			> 256 µg/mL
